The source of these data is ChEMBL document CHEMBL1131435, “Biphenylsulfonamide endothelin antagonists: structure-activity relationships of a series of mono- and disubstituted analogues and pharmacology of the orally active endothelin antagonist 2'-amino-N- (3,4-dimethyl-5-isoxazolyl)-4'-(2-methylpropyl)[1, 1'-biphenyl]-2-sulfonamide (BMS-187308)” (J Med Chem, 1998).

The pKi is −log10 of the Ki, conventionally taken in molar units.

pKi: −log10 of the molar value.

Assay [1] deals with T1, Endothelin-1 receptor (Rattus norvegicus, UniProt P26684).
T1 sequence (P26684 whole entry): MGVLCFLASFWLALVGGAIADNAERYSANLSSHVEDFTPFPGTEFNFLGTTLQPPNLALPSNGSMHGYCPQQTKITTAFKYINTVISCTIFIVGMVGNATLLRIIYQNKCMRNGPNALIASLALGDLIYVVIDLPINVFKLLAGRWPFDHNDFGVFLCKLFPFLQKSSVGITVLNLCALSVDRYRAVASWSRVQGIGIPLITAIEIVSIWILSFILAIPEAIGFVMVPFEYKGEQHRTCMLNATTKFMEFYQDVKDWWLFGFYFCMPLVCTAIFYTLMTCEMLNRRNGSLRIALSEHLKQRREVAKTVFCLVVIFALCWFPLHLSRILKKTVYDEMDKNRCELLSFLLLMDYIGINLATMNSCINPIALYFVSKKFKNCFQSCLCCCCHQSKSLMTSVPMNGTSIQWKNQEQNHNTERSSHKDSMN
The assay is described as follows: Ability to inhibit binding of [125I]ET1 to membranes prepared from A10 rat thoracic aorta smooth muscle Endothelin A receptor. Type of assay: tissue-based.

Assay [2] deals with T2, Endothelin receptor type B (Rattus norvegicus, UniProt P21451).
T2 sequence (P21451 whole entry): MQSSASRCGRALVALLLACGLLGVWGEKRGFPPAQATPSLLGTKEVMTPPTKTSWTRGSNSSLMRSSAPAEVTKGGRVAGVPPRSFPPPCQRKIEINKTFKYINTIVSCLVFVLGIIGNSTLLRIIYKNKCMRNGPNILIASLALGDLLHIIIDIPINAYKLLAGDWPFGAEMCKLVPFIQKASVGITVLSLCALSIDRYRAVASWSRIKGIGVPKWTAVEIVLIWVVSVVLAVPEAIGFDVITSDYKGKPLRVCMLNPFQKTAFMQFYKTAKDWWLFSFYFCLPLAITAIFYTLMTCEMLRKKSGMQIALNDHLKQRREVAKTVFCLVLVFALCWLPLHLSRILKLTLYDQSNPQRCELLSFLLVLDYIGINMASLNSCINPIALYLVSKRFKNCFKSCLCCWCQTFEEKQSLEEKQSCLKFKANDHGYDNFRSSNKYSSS
The assay is described as follows: Ability to inhibit binding of [125I]-ET-1 to membranes prepared from […] rat cerebellum (Endothelin B receptor). The assay is classed as tissue-based.

The target in assay [3] is Endothelin receptor type B (Rattus norvegicus) (UniProt P21451). The assay is described as follows: Inhibition of [125I]ET-1 binding to rat cerebellum membranes (Endothelin B receptor) was determined in a radioligand binding assay.
The target of assay [4] is Endothelin-1 receptor (Rattus norvegicus). The assay can be described thus: Ability to inhibit Endothelin A receptor induced contractions in rabbit carotid artery rings (ETA) was determined in an in vitro functional assay.
For assay [5], the target named is T1, Endothelin-1 receptor. The assay can be described thus: Ability to inhibit binding of [125I]ET1 to membranes prepared from A10 rat thoracic aorta smooth muscle (Endothelin A receptor) was determined by radioligand binding assay. The assay is classed as tissue-based. In a few lines: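 Competition binding of [125I]ET-1 to membranes prepared from A10 rat thoracic aorta smooth muscle cells (ET_A). Data were fitted iteratively to a one- or two-site binding model, and Ki was calculated from the IC50. Values are reported as Ki ± SE.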

On to `Cc1noc(NS(=O)(=O)c2ccccc2-c2ccc(CC(C)C)cc2C(N)=O)c1C`, for which the figures for the pKi (at Endothelin-1 receptor [1]; in assay [2]) were 7.00 and 4.92, respectively.

`CNc1cc(CC(C)C)ccc1-c1ccccc1S(=O)(=O)Nc1onc(C)c1C`: the negative logarithm of the Ki (pKi) at Endothelin-1 receptor [1] is 7.85; in assay [2], 5.66.

On to `Cc1noc(NS(=O)(=O)c2ccccc2-c2ccc(OCc3ccccc3)cc2)c1C`, for which the results for the pKi (at Endothelin-1 receptor [1]; in assay [2]) were 6.72 and 5.08, respectively. As for `Cc1noc(NS(=O)(=O)c2ccccc2-c2cccnc2)c1C`, the pKi in assay [3] is below 3.70.

On to `CC(C)Cc1ccc(-c2ccccc2S(=O)(=O)Nc2onc3c2CCCC3)cc1`, for which the pKi is 4.62 on Endothelin-1 receptor [1] and below 3.70 in assay [2]. For the molecule `Cc1noc(NS(=O)(=O)c2ccccc2-c2cc3ccccc3[nH]2)c1C`, the pKi in assay [3] is 4.18. Regarding `Cc1noc(NS(=O)(=O)c2ccccc2-c2ccccn2)c1C`, the pKi in assay [4] is 6.09. As to `Cc1noc(NS(=O)(=O)c2ccccc2-c2ccc(S(=O)(=O)C(C)C)cc2)c1C`, the negative-log Ki (pKi) on Endothelin-1 receptor [1] is 6.96; in assay [2] it was 3.77. For `Cc1cnoc1NS(=O)(=O)c1ccccc1-c1ccc(CC(C)C)cc1` the same measures were 6.01 and 4.00.

Take `Cc1noc(NS(=O)(=O)c2cccc(OCC(=O)O)c2-c2ccc(CC(C)C)cc2)c1C`: the values for the negative-log Ki (pKi) (at Endothelin-1 receptor [1]; in assay [2]) were 7.38 and 5.40, respectively.

In the case of `Cc1noc(NS(=O)(=O)c2ccccc2-c2ccc(CC(C)C)cc2CO)c1C`, the pKi was 7.70 at Endothelin-1 receptor [1] and 5.89 in assay [2]. Molecule `Cc1noc(NS(=O)(=O)c2ccccc2-c2ccsc2)c1C` showed a pKi in assay [3] below 3.70. Consider `Cc1noc(NS(=O)(=O)c2ccccc2-c2ccc(S(=O)(=O)N(C)C)cc2)c1C`, for which the figures for the pKi (on Endothelin-1 receptor [1]; in assay [2]) were 6.25 and below 3.70, respectively. `Cc1noc(NS(=O)(=O)c2ccccc2-c2c[nH]c3ccccc23)c1C` showed a pKi in assay [3] below 3.70. As to `Cc1noc(NS(=O)(=O)c2ccccc2-c2ccccc2[N+](=O)[O-])c1C`, the pKi on Endothelin-1 receptor [1] is 6.85; in assay [2], below 3.70. Consider `Cc1noc(NS(=O)(=O)c2ccccc2-c2ncccn2)c1C`, for which the figures for the pKi in assay [3] and in assay [4] were below 3.70 and 5.06, respectively. Consider `Cc1noc(NS(=O)(=O)c2ccccc2-c2cccs2)c1C`, for which the pKi in assay [3] is below 3.70. For `Cc1noc(NS(=O)(=O)c2cccc(O)c2-c2ccc(CC(C)C)cc2)c1C`, the pKi on Endothelin-1 receptor [1] was 8.30; in assay [2], 6.03.

In the case of `Cc1noc(NS(=O)(=O)c2ccccc2Br)c1C`, the negative-log Ki (pKi) at Endothelin-1 receptor [5] is 5.10. `Cc1noc(NS(=O)(=O)c2cccc3c(N(C)C)cccc23)c1C` [BMS-182874]: the values for the negative-log Ki (pKi) (at Endothelin-1 receptor [1]; in assay [2]) were 7.26 and below 3.70, respectively.
